Test results as given in ChEMBL document CHEMBL2311271 (Eur J Med Chem, 2013).

Experiments:
Type in all cases: functional, cell-based
KB = experiment: Cytotoxicity against human KB cells by MTT assay
Outline: (§1)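 Cells grown in RPMI-1640 with 10% fetal calf serum plus penicillin and streptomycin, 37 °C, 5% CO₂. Compounds in DMSO, final ≤2% (v/v), tested in 96-well cultures with MTT staining. IC₅₀ = concentration cutting optical density 50% versus untreated cells; three replicate wells per point; mean of three independent determinations.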

CWR22R = experiment: Cytotoxicity against human 22Rv1 cells by MTT assay; outline: as §1
U-251 = experiment: Cytotoxicity against human U251 cells by MTT assay; outline: as §1
[1] = Cytotoxicity against human Blu-87 cells by MTT assay; outline: as §1
769-P = experiment: Cytotoxicity against human 769-P cells by MTT assay; outline: as §1
SCaBER = experiment: Cytotoxicity against human SCaBER cells by MTT assay; outline: as §1
HT-29 = experiment: Cytotoxicity against human HT-29 cells by MTT assay; outline: as §1
786-0 = experiment: Cytotoxicity against human 786-0 cells by MTT assay; outline: as §1
A-375 = experiment: Cytotoxicity against human A375 cells by MTT assay; outline: as §1
A549 = experiment: Cytotoxicity against human A549 cells by MTT assay; outline: as §1
OS-RC-2 = experiment: Cytotoxicity against human OS-RC2 cells by MTT assay; outline: as §1
MCF7 = experiment: Cytotoxicity against human MCF7 cells by MTT assay; outline: as §1
HepG2 = experiment: Cytotoxicity against human HepG2 cells by MTT assay; outline: as §1
Bel-7402 = experiment: Cytotoxicity against human Bel7402 cells by MTT assay; outline: as §1
BGC-823 = experiment: Cytotoxicity against human BGC823 cells by MTT assay; outline: as §1
HeLa = experiment: Cytotoxicity against human HeLa cells by MTT assay; outline: as §1

Structure (SMILES): CCCCOc1ccc2c3cc[n+](Cc4ccccc4)c(C)c3n(CC(C)C)c2c1
- IC50 (KB): 6 µM
- IC50 (CWR22R): < 1.6 µM
- IC50 (U-251): 1.8 µM
- IC50 [1]: 8.9 µM
- IC50 (769-P): 2.3 µM
- IC50 (SCaBER): 9.7 µM
- IC50 (HT-29): 4 µM
- IC50 (786-0): 2.4 µM
- IC50 (A-375): 2.1 µM
- IC50 (A549): 2.2 µM
- IC50 (OS-RC-2): 5.8 µM

Structure (SMILES): CCCCCCCCOc1ccc2c3cc[n+](Cc4ccccc4)c(C)c3n(CCCc3ccccc3)c2c1
- IC50 (KB): < 1.5 µM
- IC50 (CWR22R): < 1.5 µM
- IC50 (U-251): 2.9 µM
- IC50 [1]: 1.9 µM
- IC50 (769-P): 1.8 µM
- IC50 (SCaBER): 6.1 µM
- IC50 (HT-29): 3.4 µM
- IC50 (786-0): < 1.5 µM
- IC50 (A-375): < 1.5 µM
- IC50 (A549): 1.6 µM
- IC50 (OS-RC-2): 1.7 µM

Structure (SMILES): CCOc1ccc2c3cc[n+](Cc4ccccc4)c(C)c3n(CC)c2c1
- IC50 (KB): 4.6 µM
- IC50 (U-251): 15.2 µM
- IC50 [1]: 23.4 µM
- IC50 (769-P): 6.4 µM
- IC50 (SCaBER): 19.8 µM
- IC50 (HT-29): 10.2 µM
- IC50 (786-0): 9.6 µM
- IC50 (A-375): 6.8 µM
- IC50 (A549): 11.2 µM
- IC50 (OS-RC-2): 7.8 µM

Structure (SMILES): CCn1c2cc(OCc3ccccc3)ccc2c2ccnc(C)c21
- IC50 (MCF7): > 100 µM
- IC50 (HepG2): 15.5 µM
- IC50 (Bel-7402): > 100 µM
- IC50 (BGC-823): 17.2 µM
- IC50 (HeLa): > 100 µM

Structure (SMILES): CCCCCCCCCCOc1ccc2c3ccnc(C)c3n(CCCC)c2c1
- IC50 (HepG2): > 100 µM
- IC50 (HeLa): > 100 µM

Structure (SMILES): Cc1nccc2c3ccc(OCc4c(F)c(F)c(F)c(F)c4F)cc3n(CCCc3ccccc3)c12
- IC50 (HepG2): > 100 µM

Structure (SMILES): CCCCCCCCOc1ccc2c3ccnc(C)c3n(CCCc3ccccc3)c2c1
- IC50 (HepG2): > 100 µM
- IC50 (HeLa): > 100 µM

Structure (SMILES): CCCCn1c2cc(OCC(C)C)ccc2c2ccnc(C)c21
- IC50 (KB): 19.4 µM
- IC50 (U-251): 32.3 µM
- IC50 [1]: 17.4 µM
- IC50 (769-P): 4 µM
- IC50 (SCaBER): 15.9 µM
- IC50 (HT-29): 20.1 µM
- IC50 (786-0): 14.4 µM
- IC50 (A-375): 18.4 µM
- IC50 (A549): 30 µM
- IC50 (OS-RC-2): 30.5 µM
- IC50 (MCF7): 21.6 µM
- IC50 (HepG2): 15.3 µM
- IC50 (Bel-7402): 25.6 µM
- IC50 (BGC-823): 23.4 µM
- IC50 (HeLa): 40.7 µM

Structure (SMILES): CCCCn1c2cc(OC(CC)CC)ccc2c2ccnc(C)c21
- IC50 (KB): 19.8 µM
- IC50 (U-251): 25.1 µM
- IC50 [1]: 16 µM
- IC50 (769-P): 22.2 µM
- IC50 (SCaBER): 43.8 µM
- IC50 (HT-29): 25.1 µM
- IC50 (786-0): 13.4 µM
- IC50 (A-375): 18.8 µM
- IC50 (A549): 21 µM
- IC50 (OS-RC-2): 26.9 µM
- IC50 (MCF7): 5.4 µM
- IC50 (HepG2): 15.6 µM
- IC50 (Bel-7402): 21.5 µM
- IC50 (BGC-823): 16.7 µM
- IC50 (HeLa): 28.2 µM

Structure (SMILES): CCCCn1c2cc(OCC(O)C(F)(F)F)ccc2c2ccnc(C)c21 (stereo not given)
- IC50 (MCF7): 33.1 µM
- IC50 (HepG2): > 100 µM
- IC50 (Bel-7402): 62 µM
- IC50 (BGC-823): 96.4 µM
- IC50 (HeLa): > 100 µM

Structure (SMILES): CCCCCCCCOc1ccc2c3ccnc(C)c3n(CCCC)c2c1
- IC50 (MCF7): 13.6 µM
- IC50 (HepG2): 13.6 µM
- IC50 (Bel-7402): > 100 µM
- IC50 (BGC-823): 15.4 µM
- IC50 (HeLa): > 100 µM

Structure (SMILES): CCCCn1c2cc(OCc3ccccc3)ccc2c2ccnc(C)c21
- IC50 (KB): 45 µM
- IC50 [1]: 32.7 µM
- IC50 (769-P): 17.1 µM
- IC50 (SCaBER): 39.7 µM
- IC50 (HT-29): 26.8 µM
- IC50 (786-0): 10.1 µM
- IC50 (A-375): 28.6 µM
- IC50 (A549): 18.1 µM
- IC50 (MCF7): 16.9 µM
- IC50 (HepG2): 17.8 µM
- IC50 (Bel-7402): > 100 µM
- IC50 (BGC-823): 17.2 µM
- IC50 (HeLa): 47 µM

Structure (SMILES): CCCCn1c2cc(OCc3c(F)c(F)c(F)c(F)c3F)ccc2c2ccnc(C)c21
- IC50 (MCF7): > 100 µM
- IC50 (HepG2): 13.6 µM
- IC50 (Bel-7402): > 100 µM
- IC50 (BGC-823): 18.3 µM
- IC50 (HeLa): > 100 µM

Structure (SMILES): CCCCn1c2cc(OCCCc3ccccc3)ccc2c2ccnc(C)c21
- IC50 (KB): 41.6 µM
- IC50 (CWR22R): 40.5 µM
- IC50 (U-251): 29.9 µM
- IC50 [1]: 26.9 µM
- IC50 (769-P): 21.3 µM
- IC50 (SCaBER): 20.3 µM
- IC50 (HT-29): 51.2 µM
- IC50 (786-0): 12.9 µM
- IC50 (A-375): 21.5 µM
- IC50 (A549): 28.1 µM
- IC50 (MCF7): 16 µM
- IC50 (HepG2): 15.6 µM
- IC50 (Bel-7402): > 100 µM
- IC50 (BGC-823): 13.8 µM
- IC50 (HeLa): 24.7 µM

Structure (SMILES): Cc1nccc2c3ccc(OCC(C)C)cc3n(CC(C)C)c12
- IC50 (KB): 27.5 µM
- IC50 (U-251): 49.6 µM
- IC50 [1]: 32.3 µM
- IC50 (769-P): 30.8 µM
- IC50 (SCaBER): 28.8 µM
- IC50 (HT-29): 35.3 µM
- IC50 (786-0): 18.1 µM
- IC50 (A-375): 22.2 µM
- IC50 (A549): 32.4 µM
- IC50 (OS-RC-2): 30.5 µM
- IC50 (MCF7): 29.4 µM
- IC50 (HepG2): 36.8 µM
- IC50 (Bel-7402): 42.6 µM
- IC50 (BGC-823): 26.6 µM
- IC50 (HeLa): 32.3 µM

Structure (SMILES): CCCCCCCCCCOc1ccc2c3ccnc(C)c3n(CC(C)C)c2c1
- IC50 (MCF7): > 100 µM
- IC50 (HepG2): > 100 µM
- IC50 (Bel-7402): > 100 µM
- IC50 (BGC-823): 74.1 µM
- IC50 (HeLa): 2 µM
